# In PubChem BioAssay:
# Activity calls are given as the source filed them. Rule as the data show it, unless noted: active = inhibition above about 30%; inactive = the rest.
# What was measured:
# [1] = reduced viability of SK-BR-3 breast cancer cells – cell-based, 24 h, human, pilot screen (AID 572;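 active = viability at or below 10% of carrier control in both of two separate runs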;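 also: compound exposure lasted between 18 and 24 h rather than exactly 24 h; 100% = carrier-treated control wells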); settings: SK-BR-3 viability, CellTiter-Glo luminescence, at 10 µM, stronger effect = lower value
# [2] = HUVEC growth inhibition – cell-based, human, primary screen (AID 575;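 active = viability at or below 30% in both replicate assays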;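 also: 100% = median of untreated cell wells with 0.1% DMSO on each plate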); settings: HUVEC proliferation, CellTiter-Glo luminescence, 72 h; at 10 µM; stronger effect = lower value
# Outline: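 Assay system: primary human umbilical vein endothelial cells / Buffer or medium: endothelial basal medium with 2% FBS plus growth supplements / Compound dosing: one dose, 10 µM final, 0.1% DMSO / Timing: 72 h treatment at 37 °C / Signal: CTG luminescence / Benchmarks: 32 DMSO-only cell-control wells (high), 32 MePR drug-control wells (low) per plate / Plate: collagen-coated 384-well format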
# [3] = H69AR cell proliferation blockers – human, duplicate replicates, primary screen (AID 580;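 active = viability at or under a set limit in both replicates, limit being median viability minus 3 SD, cut at about 48% in these data, passing the limit was not always enough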;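 also: 100% = mean luminescence of untreated wells and 0% = no signal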); settings: H69AR lung tumor cells viability, ATP luminescence, 72 h; at 10 µM; stronger effect = lower value
# [4] = MRP1 drug-resistance reversers in H69AR cells – cell-based, doxorubicin co-treatment, pilot screen (AID 601;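 active = viability loss from added drug above about 55%, and viability with drug at most 40%, in both replicates, limit read from the data, passing the limit was not always enough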); settings: CellTiter-Glo, 72 h, at 10 µM; for differential viability (reversal): stronger effect = higher value
# [5] = yeast transport mutant growth inhibition pilot in 384-well plates, post-Golgi transport modulator project (AID 636; in the data active = inhibition above about 31%); settings: absorbance 615 nm, about 18 h, stronger effect = higher value
# [6] = growth suppression of yeast trafficking mutant, preliminary HTS, modulators of trafficking downstream of Golgi apparatus project, 1536-format plate, OD 615 nm (AID 637); settings: yeast transport mutant growth, absorbance 615 nm, 18 h; stronger effect = higher value
# [7] = H69AR cells + 2 uM doxorubicin, measured here: viability with 2 uM doxorubicin, stronger effect = lower value
# [8] = H69AR cells, compound alone cytotoxicity
SMILES,viability [1],viability [2],viability [3],differential viability (reversal) ([4]; H69AR cells + 2 uM doxorubicin),"viability [4, 7] [%]","viability [4, 8] [%]",inhibition [5],inhibition [6]
COC(=O)c1ccccc1OCC(=O)NC1CCCCC1,96% (inactive),106% (inactive),90.2% (inactive),-1.72% (inactive),91.9,90.2,-5.21% (inactive),-6.77% (inactive)
O=C(Nc1cccc2ccccc12)N1CCN(c2ccccc2)CC1,89% (inactive),96.8% (inactive),94.4% (inactive),-7% (inactive),101,94.4,-0.91% (inactive),0.49% (inactive)
COCCn1nnnc1SCC(=O)N1CCCCC1,63% (inactive),102% (inactive),99.4% (inactive),1.98% (inactive),97.4,99.4,-5.34% (inactive),4.18% (inactive)
Cc1nc2ncnn2c(N2CCC(C(=O)NCC3CCCO3)CC2)c1Cc1ccccc1 (stereo unspecified),136% (inactive),97.1% (inactive),89.5% (inactive),-6.76% (inactive),96.3,89.5,-3.7% (inactive),-4.55% (inactive)
COC(=O)Nc1sccc1C(=O)Nc1sccc1C(=O)OC,62% (inactive),88.5% (inactive),52.2% (inactive),-13.8% (inactive),66,52.2,2.47% (inactive),-2.36% (inactive)
Cc1ccccc1-n1c(SCc2c(C)noc2C)nnc1-c1ccncc1,92% (inactive),87.5% (inactive),87.4% (inactive),8.34% (inactive),79.1,87.4,-3.78% (inactive),-2% (inactive)
Cc1cc(C)cc(C(=O)N2CCC(C(N)=O)CC2)c1,91% (inactive),105% (inactive),97.2% (inactive),9.71% (inactive),87.5,97.2,-8.78% (inactive),0% (inactive)
COc1ccccc1NC(=O)NCc1ccc2c(c1)OCO2,87% (inactive),101% (inactive),93% (inactive),-1.33% (inactive),94.4,93,-4.13% (inactive),-3.82% (inactive)
Cc1ccc2nc(C(F)(F)F)c(C#N)c(N)c2c1,50% (inactive),78.9% (inactive),71.3% (inactive),-43.8% (inactive),115,71.3,-4.38% (inactive),6.55% (inactive)
COc1ccc(C2C(C(=O)c3sc(C)nc3C)=C(O)C(=O)N2CCN(C)C)cc1 (stereo unspecified),106% (inactive),106% (inactive),93.1% (inactive),12.4% (inactive),80.7,93.1,-8% (inactive),4.36% (inactive)
CCC1CCCCN1S(=O)(=O)c1ccc(C(=O)Nc2nnc(-c3ccccc3Cl)o2)cc1 (stereo unspecified),74% (inactive),13.5% (active),20.1% (active),-21.7% (inactive),41.8,20.1,-0.13% (inactive),11.6% (inactive)
O=[n+]1cc(-c2ccc(F)cc2)n([O-])c2c1CCC2,97% (inactive),100% (inactive),90.7% (inactive),1.25% (inactive),89.4,90.7,-1.82% (inactive),1.97% (inactive)
CCOC(=O)c1[nH]c2ccc(C)cc2c1NC(=O)CN1CCCCC1,107% (inactive),106% (inactive),87.8% (inactive),0.72% (inactive),87.1,87.8,-5.73% (inactive),-3.09% (inactive)
COc1ccc(C(C)NC(=O)c2ccoc2C)cc1OC (stereo unspecified),83% (inactive),91.3% (inactive),89.8% (inactive),-4.93% (inactive),94.7,89.8,-6.16% (inactive),1.82% (inactive)
CCN(CC)CCNC(=O)c1cc(Cl)c(N)cc1OC,89% (inactive),85.9% (inactive),93.8% (inactive),-8.38% (inactive),102,93.8,-3.25% (inactive),-2.5% (inactive)
CCc1nnc(NC(=O)CSc2nc(-c3ccc(OC)cc3)ns2)s1,110% (inactive),101% (inactive),93.1% (inactive),-0.64% (inactive),93.7,93.1,-5.07% (inactive),0.91% (inactive)
O=C(NCC(F)(F)F)Nc1cccnc1,82% (inactive),92.8% (inactive),99.6% (inactive),6% (inactive),93.6,99.6,-4.19% (inactive),-4% (inactive)
COCCn1nnnc1C(c1cc2ccc(OC)cc2[nH]c1=O)N1CCc2ccccc2C1 (stereo unspecified),89% (inactive),90.4% (inactive),85.6% (inactive),-13.3% (inactive),98.9,85.6,-1.64% (inactive),4.52% (inactive)
Cc1occc1-c1nc(-c2ccncc2)no1,79% (inactive),83.2% (inactive),95.4% (inactive),2.9% (inactive),92.5,95.4,0.96% (inactive),-8.87% (inactive)

SMILES,viability [1],viability [2],viability [3],differential viability (reversal) ([4]; H69AR cells + 2 uM doxorubicin),"viability [4, 7] [%]","viability [4, 8] [%]",inhibition [5],inhibition [6]
Cc1c(C=NCCOCc2ccccc2)cnn1C,92% (inactive),109% (inactive),96.2% (inactive),14% (inactive),82.2,96.2,0% (inactive),-0.48% (inactive)
CC(C)C[C@H](NC(=O)Nc1cccc(C(F)(F)F)c1)C(=O)O,115% (inactive),98.1% (inactive),106% (inactive),14.6% (inactive),91.8,106,-4.25% (inactive),-0.81% (inactive)
O=C(COc1ccc(S(=O)(=O)NC2CCCCC2)cc1)NCc1ccccn1,65% (inactive),102% (inactive),85.6% (inactive),-3% (inactive),88.6,85.6,-7.26% (inactive),2.18% (inactive)
COC(=O)C1C2C=CC3(CN(CC4CCCO4)C(=O)C13)O2 (stereo unspecified),78% (inactive),114% (inactive),102% (inactive),-9.38% (inactive),111,102,-6.99% (inactive),-0.18% (inactive)
CCn1c(SCC(=O)NC)nnc1C(C)C,97% (inactive),123% (inactive),94.8% (inactive),8.98% (inactive),85.8,94.8,-7.3% (inactive),-4.91% (inactive)
Cc1nc2cc(NC(=O)N3c4ccccc4CC3C)ccc2o1 (stereo unspecified),91% (inactive),96.2% (inactive),86.3% (inactive),8.09% (inactive),78.2,86.3,-5.6% (inactive),-13.4% (inactive)
CCOC(=O)C1CCCN(C(=O)Cc2ccc(OC)c(OC)c2)C1 (stereo unspecified),81% (inactive),99.5% (inactive),94.5% (inactive),2.69% (inactive),91.8,94.5,-6.85% (inactive),1.09% (inactive)
CC(=O)c1c(C)[nH]c(C(=O)Nc2c(C)n(C)n(-c3ccccc3)c2=O)c1C,82% (inactive),101% (inactive),90.2% (inactive),7.98% (inactive),82.2,90.2,-8.63% (inactive),0% (inactive)
O=C(Nc1ccc2c(c1)nc1n2CCN(Cc2ccccc2)C1)c1cccs1,76.5% (inactive),88.7% (inactive),80.2% (inactive),-12.4% (inactive),92.6,80.2,-5.89% (inactive),6.19% (inactive)
Cc1c(NC(=O)c2nn(C)c(=O)c3ccccc23)c(=O)n(-c2ccccc2)n1C,94% (inactive),108% (inactive),97.9% (inactive),8.84% (inactive),89.1,97.9,-1.92% (inactive),-8.06% (inactive)
COC(=O)c1ccc(CSc2nc3ccccc3s2)o1,101% (inactive),88.7% (inactive),85% (inactive),-19.3% (inactive),104,85,-4.93% (inactive),-3.09% (inactive)
C/C=C(\CS(=O)(=O)c1ccccc1)S(=O)(=O)c1ccccc1,110% (inactive),85.1% (inactive),6.84% (active),-0.38% (inactive),7.22,6.84,-0.91% (inactive),-4.26% (inactive)
CCOC(=O)c1c2n(c3ccc(O)cc13)CCCCC2,111% (inactive),89.7% (inactive),82.4% (inactive),1.8% (inactive),80.6,82.4,-7.47% (inactive),0% (inactive)
COc1ccc2nc(S(=O)Cc3ncc(C)c(OC)c3C)[nH]c2c1 (stereo unspecified),88% (inactive),71.1% (inactive),80.8% (inactive),-13.3% (inactive),94.1,80.8,-1.69% (inactive),-2.5% (inactive)
COc1ccc(OCCN2C(=O)NC(C)(c3ccc(C)cc3)C2=O)cc1 (stereo unspecified),119% (inactive),101% (inactive),91.1% (inactive),-3.77% (inactive),94.9,91.1,3.15% (inactive),-4.03% (inactive)
COc1ccccc1OCCCn1c(=O)oc2ccccc21,154% (inactive),90.1% (inactive),98.2% (inactive),11.9% (inactive),86.3,98.2,-1.56% (inactive),2.79% (inactive)
CCCNS(=O)(=O)c1ccc(OCC(=O)Nc2ccccc2F)cc1,96.5% (inactive),90.3% (inactive),87.3% (inactive),8.17% (inactive),79.1,87.3,-4.21% (inactive),-0.81% (inactive)
Cc1c(NC(=O)C(C)OC(=O)c2cc3c4ccccc4n(C)c3s2)c(=O)n(-c2ccccc2)n1C (stereo unspecified),94% (inactive),80.8% (inactive),78.4% (inactive),-10% (inactive),88.4,78.4,-11.4% (inactive),1.13% (inactive)
